How the values were obtained:
[1] = test system: Plasmodium falciparum; experiment: Resistance index, ratio of IC50 for Plasmodium falciparum W2 to IC50 for Plasmodium falciparum 3D7; type: functional
How it was run: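 P. falciparum 3D7 and W2 cultures were exposed to test samples prepared in parasite culture medium. Survival was read by a pLDH colorimetric assay using APAD as cofactor, with formazan absorbance at 620 nm and percentage survival set against drug-free wells. IC50 for each strain came from fitted sigmoidal dose-response curves, and the ratio is IC50 W2 / IC50 3D7.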

[2] = test system: Plasmodium falciparum; experiment: Antimalarial activity against Plasmodium falciparum 3D7 after 48 hrs by LDH colorimetric assay; type: functional, organism-based; settings: 3D7, 48 h
How it was run: (§1)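 Parasite survival after drug exposure read by pLDH colorimetric enzyme assay; APAD co-factor, formazan absorbance at 620 nm. Samples prepared in parasite culture medium in 96-well plates. Survival per well relative to drug-free control wells. IC50 from fitted sigmoidal dose-response curves.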

[3] = test system: Plasmodium falciparum; experiment: Antimalarial activity against Plasmodium falciparum W2 after 48 hrs by LDH colorimetric assay; type: functional, organism-based; settings: W2, 48 h; how it was run: as §1
[4] = Cytotoxicity against human WI38 cells after 48 hrs by SRB assay; type: cell-based; settings: WI-38, 48 h
How it was run: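 WI-38 normal human fetal lung fibroblasts, passages 21–50, seeded at 10 000 cells/well and incubated 24 h. Compounds dissolved in DMSO, diluted in medium to five concentrations, then exposed 48 h. Untreated cells as control, medium-only blank, parthenolide as standard. Cells TCA-fixed and stained with sulforhodamine B (NCI protocol). IC50 by non-linear regression.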

[5] = Selectivity index, ratio of IC50 for human WI38 cells to IC50 for Plasmodium falciparum 3D7; type: toxicity, cell-based, WI-38; settings: read-out: Ratio IC50
How it was run: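 Selectivity index calculated as IC50 on WI-38 fibroblasts (48 h SRB) divided by IC50 on P. falciparum 3D7 (pLDH assay).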

[6] = test system: Plasmodium falciparum; experiment: Ratio of chloroquine IC50 to compound IC50 for Plasmodium falciparum W2 after 48 hrs by LDH colorimetric assay; type: functional

| Compound | Ratio IC50 [1] | IC50 [2] [µM] | IC50 [3] [µM] | IC50 [4] [µM] | selectivity ratio [5] | Ratio IC50 [6] |
| --- | --- | --- | --- | --- | --- | --- |
| Cc1ccc(C(=O)/C=C/c2ccc(C(=O)NCCOCCOCCNc3ccnc4cc(Cl)ccc34)cc2)o1 | 1.1 | 0.26 | 0.27 | 10.2 | 40 |  |
| Cc1ccc(C(=O)/C=C/c2ccc(C(=O)NCCCCCCNc3ccnc4cc(Cl)ccc34)cc2)o1 | 1.5 | 0.05 | 0.07 | 19.5 | 435 | 2 |
| Cc1ccc(C(=O)/C=C/c2ccc(C(=O)N(C)CCCNc3ccnc4cc(Cl)ccc34)cc2)o1 | 1.2 | 0.37 | 0.46 | 18.6 | 50 |  |
| Cc1ccc(C(=O)/C=C/c2ccc(C(=O)NCCCN(C)CCCNc3ccnc4cc(Cl)ccc34)cc2)o1 | 2.4 | 0.09 | 0.22 | 5.3 | 58 |  |
| Cc1ccc(C(=O)/C=C/c2ccc(C(=O)N3CCN(c4ccnc5cc(Cl)ccc45)CC3)cc2)o1 | 2.3 | 0.54 | 1.26 | 17.3 | 32 |  |
| Cc1ccc(C(=O)/C=C/c2ccc(C(N)=O)cc2)o1 |  | 10 |  |  |  |  |
| CCCCNC(=O)c1ccc(/C=C/C(=O)c2ccc(C)o2)cc1 |  | 10 |  |  |  |  |
| Cc1ccc(C(=O)/C=C/c2ccc(C(=O)N3CCOCC3)cc2)o1 |  | > 30 |  |  |  |  |
| Cc1ccc(C(=O)/C=C/c2ccc(C(=O)O)cc2)o1 | 0.8 | 18.4 | 14.2 | > 100 |  |  |
| Cc1ccc(C(=O)/C=C/c2ccc(C(=O)NCCNc3ccnc4cc(Cl)ccc34)cc2)o1 | 16.7 | 0.11 | 1.78 | 47.3 | 446 |  |
| Cc1ccc(C(=O)/C=C/c2ccc(C(=O)NCCCNc3ccnc4cc(Cl)ccc34)cc2)o1 | 3.4 | 0.07 | 0.23 | 74.5 | 1120 |  |
| Cc1ccc(C(=O)/C=C/c2ccc(C(=O)NCCCCNc3ccnc4cc(Cl)ccc34)cc2)o1 | 2.1 | 0.05 | 0.1 | 39 | 819 |  |
| Cc1ccc(C(=O)/C=C/c2ccc(C(=O)NC(C)CNc3ccnc4cc(Cl)ccc34)cc2)o1 (centres undefined) | 1.4 | 0.08 | 0.11 | 10 | 126 |  |
| C=C1C(=O)O[C@@H]2C3O[C@]3(C)CC/C=C(\C)CC[C@@H]12 (some centres undefined) |  |  |  | 16.4 |  |  |

From ChEMBL document CHEMBL3102808, “Synthesis, in vitro antimalarial activity and cytotoxicity of novel 4-aminoquinolinyl-chalcone amides” (Bioorg Med Chem, 2014)
